Here are results for three compounds from PMC11364137 (Materials Today Bio, 2024).

Data set [1] concerns S. aureus. The data set can be described thus: Resistance acquisition assay. The format is cell-based, Staphylococcus aureus. To be noted: second assay, concentration kept constant (half of the initial MIC), 30 days.
Data set [2] deals with S. aureus bacterial strain ATCC25923. Briefly: In vivo hernia mesh infection model. Further details: species or system New Zealand white rabbits. To be noted: rabbit, 14 days after surgery. Put shortly:
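Rabbit mesh-implant infection model; anaesthesia im 15 min pre-surgery with ketamine (70 mg kg), diazepam and chlorpromazine (1.5 mg kg⁻¹ each). S. aureus ATCC25923 was grown on LB agar 24 h, 37 °C, then overnight in LB and diluted in 0.9 % saline to a target 10^6 CFU.mL⁻¹. At 14 days animals were xylazine-sedated (im), CO₂-euthanised; implant fragments examined by light microscopy and SEM.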

Consider `CN(C)[C@@H]1C(O)=C(C(N)=O)C(=O)[C@@]2(O)C(O)=C3C(=O)c4c(O)cccc4[C@@](C)(O)[C@H]3C[C@@H]12` [tetracycline], for which the “increase of relative MIC” value in data set [1] is given as “around 3 times”.
Same read-out and setting: to Poly(L-arginine) [PAR30] belongs “strongly stable”.
As for `[H]/N=C(\N/C(=N/[H])NCCCCCCNC(=N)NC(=N)Nc1ccc(Cl)cc1)Nc1ccc(Cl)cc1` [CHX, Chlorhexidine], in data set [2], the “inflammatory reaction (histology)” value is reported as “moderate inflammatory reaction”; the “macroscopic observations at necropsy compared with uncoated mesh” value is “less purulent material, weak hypervascularization, and better tissue integration”. The “skin fistula, necrosis, or edema at necropsy” value in data set [2] (n = 7 per group) is reported as “no animal developed skin fistula, necrosis, or edema”. Moreover, the “bacteria presence in tissue (histology, S. aureus immunolabeling)” value in data set [2] (qualitative) is on record as “not recorded or noticeably reduced”.
